This passage reports IC50, Ratio IC50 and inhibition results from ChEMBL document CHEMBL4118265, “A cascade synthesis, in vitro cholinesterases inhibitory activity and docking studies of novel Tacrine-pyranopyrazole derivatives” (Bioorg Med Chem Lett, 2018).

Usually IC50 stands for the midpoint of a concentration-inhibition curve. Usually inhibition stands for the relative decrease from the control value, in per cent. High values mean a response far below the control, low ones a response near the control.

One test has as its target Acetylcholinesterase (Electrophorus electricus, UniProt O42275). Description: Inhibition of electric eel AChE using acetylthiocholine iodide as substrate preincubated for 15 mins followed by substrate addition measured every 5 mins for 15 mins by spectrophotometric method.
A further test addresses Cholinesterase (Equus caballus, UniProt P81908). Description: Inhibition of horse serum BChE using butyrylthiocholine chloride as substrate preincubated for 15 mins followed by substrate addition measured every 5 mins for 15 mins by spectrophotometric method. The essentials: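 BChE (6.85 x10-3 U) in 100 mM sodium phosphate pH 8.0 was preincubated 15 min at 25 °C with compound at several concentrations in methanol. DTNB (0.5 mM) and butyrylthiocholine chloride (0.2 mM) were then added. A412 read every 5 min for 15 min. IC50 derived from percent inhibition versus a methanol blank; mean ± SD of triplicates.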

A short description of test [1]: Selectivity ratio of IC50 for horse serum BChE to IC50 for electric eel AChE.
Test [2] deals with Acetylcholinesterase (Electrophorus electricus) (UniProt O42275). The experiment in a line: Inhibition of electric eel AChE at 0.006 ug using acetylthiocholine iodide as substrate preincubated for 15 mins followed by substrate addition measured every 5 mins for 15 mins by spectrophotometric method relative to control. In a few lines:
(§1)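 Ellman colorimetric assay. Compound in methanol (10 µl) was mixed with 150 µl 100 mM sodium phosphate pH 8.0 and AChE (5.32 x10-3 U) and held 15 min at 25 °C. DTNB (0.5 mM) was added, then acetylthiocholine iodide (0.71 mM) to start the reaction. Thiolate formation read at 412 nm every 5 min for 15 min, in triplicate. Percent inhibition = (E−S)/E×100 against a methanol blank.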

Test [3] shares this target. Description: Inhibition of electric eel AChE at 0.012 ug using acetylthiocholine iodide as substrate preincubated for 15 mins followed by substrate addition measured every 5 mins for 15 mins by spectrophotometric method relative to control. The essentials: as §1
The target of test [4] is Cholinesterase (Equus caballus) (UniProt P81908). The experiment in a line: Inhibition of horse serum BChE at 0.391 ug using butyrylthiocholine chloride as substrate preincubated for 15 mins followed by substrate addition measured every 5 mins for 15 mins by spectrophotometric method relative to control. In a few lines: (§2)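 Ellman colorimetric assay. Compound in methanol (10 µl) was mixed with 150 µl 100 mM sodium phosphate pH 8.0 and BChE (6.85 x10-3 U) and held 15 min at 25 °C. DTNB (0.5 mM) was added, then butyrylthiocholine chloride (0.2 mM) to start the reaction. A412 read every 5 min for 15 min, in triplicate. Percent inhibition = (E−S)/E×100 against a methanol blank.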

For test [5] the target is unchanged. The experiment in a line: Inhibition of horse serum BChE at 0.781 ug using butyrylthiocholine chloride as substrate preincubated for 15 mins followed by substrate addition measured every 5 mins for 15 mins by spectrophotometric method relative to control. In a few lines: as §2
The target is the same in test [6]. The experiment in a line: Inhibition of horse serum BChE at 1.563 ug using butyrylthiocholine chloride as substrate preincubated for 15 mins followed by substrate addition measured every 5 mins for 15 mins by spectrophotometric method relative to control. In a few lines: as §2
Test [7] shares this target. Description: Inhibition of horse serum BChE at 3.125 ug using butyrylthiocholine chloride as substrate preincubated for 15 mins followed by substrate addition measured every 5 mins for 15 mins by spectrophotometric method relative to control. In a few lines:
as §2

Test [8] has the same target. The experiment in a line: Inhibition of horse serum BChE at 6.25 ug using butyrylthiocholine chloride as substrate preincubated for 15 mins followed by substrate addition measured every 5 mins for 15 mins by spectrophotometric method relative to control. The essentials:
as §2

Test [9] shares this target. Description: Inhibition of horse serum BChE at 12.5 ug using butyrylthiocholine chloride as substrate preincubated for 15 mins followed by substrate addition measured every 5 mins for 15 mins by spectrophotometric method relative to control. The essentials:
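Ellman colorimetric assay. DTNB (0.5 mM) was added, then butyrylthiocholine chloride (0.2 mM) to start the reaction. A412 read every 5 min for 15 min, in triplicate. Percent inhibition = (E−S)/E×100 against a methanol blank.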

The target is the same in test [10]. The experiment in a line: Inhibition of horse serum BChE at 25 ug using butyrylthiocholine chloride as substrate preincubated for 15 mins followed by substrate addition measured every 5 mins for 15 mins by spectrophotometric method relative to control. The essentials: as §2

Sequence of Acetylcholinesterase (O42275 whole entry): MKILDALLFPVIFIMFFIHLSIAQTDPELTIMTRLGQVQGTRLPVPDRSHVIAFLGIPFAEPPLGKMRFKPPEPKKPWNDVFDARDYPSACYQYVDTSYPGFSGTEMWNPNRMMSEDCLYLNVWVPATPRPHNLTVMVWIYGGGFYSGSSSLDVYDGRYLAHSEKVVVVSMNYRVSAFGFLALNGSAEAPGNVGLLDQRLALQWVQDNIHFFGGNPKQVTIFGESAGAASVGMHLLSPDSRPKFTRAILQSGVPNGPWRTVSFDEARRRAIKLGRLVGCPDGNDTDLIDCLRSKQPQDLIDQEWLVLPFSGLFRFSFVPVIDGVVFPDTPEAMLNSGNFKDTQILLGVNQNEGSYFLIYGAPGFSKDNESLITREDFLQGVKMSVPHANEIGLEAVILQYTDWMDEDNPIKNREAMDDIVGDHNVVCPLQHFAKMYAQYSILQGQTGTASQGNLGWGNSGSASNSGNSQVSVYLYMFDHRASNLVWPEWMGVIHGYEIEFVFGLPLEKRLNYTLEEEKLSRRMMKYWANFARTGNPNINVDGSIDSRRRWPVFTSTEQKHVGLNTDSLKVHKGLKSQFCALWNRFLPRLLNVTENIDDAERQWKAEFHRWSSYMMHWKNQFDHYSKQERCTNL
Sequence of Acetylcholinesterase (Electrophorus electricus) (O42275 24-633 limits assumed): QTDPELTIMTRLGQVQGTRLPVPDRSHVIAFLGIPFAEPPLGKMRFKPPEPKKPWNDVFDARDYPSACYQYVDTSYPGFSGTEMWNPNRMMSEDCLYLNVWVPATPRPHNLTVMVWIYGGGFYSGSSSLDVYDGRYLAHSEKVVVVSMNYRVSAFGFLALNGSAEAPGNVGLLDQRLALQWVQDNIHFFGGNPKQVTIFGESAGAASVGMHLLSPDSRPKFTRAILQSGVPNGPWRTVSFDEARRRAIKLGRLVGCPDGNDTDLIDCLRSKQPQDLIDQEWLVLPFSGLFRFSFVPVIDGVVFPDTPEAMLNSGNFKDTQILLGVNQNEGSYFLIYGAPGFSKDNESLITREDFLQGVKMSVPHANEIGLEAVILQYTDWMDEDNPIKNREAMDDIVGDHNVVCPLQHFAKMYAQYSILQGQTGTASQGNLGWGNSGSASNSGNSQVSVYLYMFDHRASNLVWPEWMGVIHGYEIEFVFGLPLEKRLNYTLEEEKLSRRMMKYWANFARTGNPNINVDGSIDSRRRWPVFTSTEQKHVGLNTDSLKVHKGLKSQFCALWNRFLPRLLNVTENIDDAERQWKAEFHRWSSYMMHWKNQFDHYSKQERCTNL
Sequence of Cholinesterase (Equus caballus) (P81908 whole entry): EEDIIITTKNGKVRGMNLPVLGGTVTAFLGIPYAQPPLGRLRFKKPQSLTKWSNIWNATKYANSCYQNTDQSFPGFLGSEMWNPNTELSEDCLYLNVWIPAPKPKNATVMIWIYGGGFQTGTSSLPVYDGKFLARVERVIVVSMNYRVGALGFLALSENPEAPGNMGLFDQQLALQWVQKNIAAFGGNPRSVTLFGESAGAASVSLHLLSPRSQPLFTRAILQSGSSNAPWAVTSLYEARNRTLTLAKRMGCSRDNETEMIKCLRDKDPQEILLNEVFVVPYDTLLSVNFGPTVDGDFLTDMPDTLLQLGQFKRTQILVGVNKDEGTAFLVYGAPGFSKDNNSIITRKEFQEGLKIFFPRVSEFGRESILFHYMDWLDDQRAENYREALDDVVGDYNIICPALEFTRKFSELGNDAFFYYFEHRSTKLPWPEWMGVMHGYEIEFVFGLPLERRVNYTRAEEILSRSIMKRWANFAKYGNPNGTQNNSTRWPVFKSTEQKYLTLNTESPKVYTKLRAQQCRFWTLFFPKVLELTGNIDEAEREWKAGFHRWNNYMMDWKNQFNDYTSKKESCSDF
Sequence of Cholinesterase (P81908 whole entry): as above

For `COc1ccc2ccccc2c1C1c2c(n[nH]c2C)Oc2nc3c(c(N)c21)CCCC3` (stereo not given), the concentration for half-maximal inhibition (IC50) at Acetylcholinesterase amounted to 130 nM; against Cholinesterase, 11300 nM. Besides, in test [1], the Ratio IC50 was found to be 87.3. The inhibition stood at 12.6% in test [2]; 16.1% in test [3]; 2.86% in test [4]; 7.31% in test [5]; 25.1% in [6]; 47.9% in test [7]. Moreover, the inhibition in [8] is 51.9%; in test [9], 63%; in test [10], 70%.

On to `Cc1[nH]nc2c1C(c1cc([N+](=O)[O-])ccc1Cl)c1c(nc3c(c1N)CCCC3)O2` (stereo not given), for which the IC50 against Acetylcholinesterase was 1040 nM; at Cholinesterase, 2500 nM. In addition, the Ratio IC50 in test [1] came out at 2.4. In addition, the inhibition in [4] was 5.53%; in [5], 10.2%; in test [6], 13.9%; in [7], 21.6%; in test [8], 35.6%; in [9] it was 54.2%. Further, in [10], the inhibition was 71.9%.

`Cc1[nH]nc2c1C(c1c(Cl)cccc1[N+](=O)[O-])c1c(nc3c(c1N)CCCC3)O2` (stereo not given): the results for the IC50 against Acetylcholinesterase and at Cholinesterase were 1770 nM and 1840 nM, respectively. In test [1], the Ratio IC50 was 1.04. Moreover, the inhibition in test [4] came out at 37.6%; in [5] it was 52.1%; in test [6] it was 66.2%; in test [7] it was 85.3%; in test [8], 86.5%; in test [9], 94.3%. In addition, in [10], the inhibition stood at 98.7%.

`Cc1[nH]nc2c1C(c1ccc([N+](=O)[O-])cc1)c1c(nc3c(c1N)CCCC3)O2` (stereo not given): the IC50 at Acetylcholinesterase came out at 5800 nM; against Cholinesterase, 2730 nM. Further, the Ratio IC50 in [1] stood at 0.47. In addition, the inhibition in test [4] worked out at 24.9%; in test [5], 37.9%; in test [6], 66.8%; in test [7], 75.1%; in test [8], 90.3%; in test [9], 92.6%. The compound also returned an inhibition in [10] of 93.2%.

Take `Cc1[nH]nc2c1C(c1cccnc1)c1c(nc3c(c1N)CCCC3)O2` (stereo not given): the results for the IC50 against Acetylcholinesterase and against Cholinesterase were 330 nM and 4260 nM, respectively. In addition, the Ratio IC50 in test [1] amounted to 12.9. The inhibition in test [2] came out at 6.61%; in test [3] it was 13.1%; in test [4], 18.2%; in [5] it was 41.6%; in [6] it was 53.9%; in test [7], 57.1%. Also, the inhibition in test [8] came out at 72%; in test [9], 74.2%; in test [10], 84.8%.

On to `Cc1[nH]nc2c1C(c1ccc(-c3ccccc3)cc1)c1c(nc3c(c1N)CCCC3)O2` (stereo not given), for which the IC50 against Acetylcholinesterase is 44 nM; against Cholinesterase, greater than 61200 nM. The Ratio IC50 in test [1] was greater than 1390. In addition, the inhibition worked out at 34.4% in test [2]; 43% in [3]; 11.8% in [8]; 14.1% in test [9]; 20.6% in test [10].

Regarding `Cc1ccc(C2c3c(n[nH]c3C)Oc3nc4c(c(N)c32)CCCC4)c(C)c1` (stereo not given), the figures for the IC50 at Acetylcholinesterase and against Cholinesterase were 290 nM and 39000 nM, respectively. Also, the Ratio IC50 in [1] amounted to 135. In addition, the inhibition worked out at 13.3% in [7], 44.8% in test [8], 49.7% in [9] and 51.9% in test [10].

On to `COc1ccc(C2c3c(n[nH]c3C)Oc3nc4c(c(N)c32)CCCC4)c(OC)c1` (stereo not given), for which the results for the half-inhibitory concentration (IC50) against Acetylcholinesterase and at Cholinesterase were 260 nM and 31100 nM, respectively. Also, the Ratio IC50 in test [1] worked out at 120. The inhibition in test [5] turned out to be 17.8%; in test [6], 37.1%; in test [7], 43%; in test [8] it was 55.8%; in test [9] it was 62.8%; in [10] it was 80.8%.

On to `CSc1ccc(C2c3c(n[nH]c3C)Oc3nc4c(c(N)c32)CCCC4)cc1` (stereo not given), for which the IC50 at Acetylcholinesterase is 58 nM; at Cholinesterase, greater than 66000 nM. For the same compound, the Ratio IC50 in test [1] is greater than 1140. Also, the inhibition in test [2] was found to be 30.4%; in test [3], 36.9%; in test [4], 0.11%; in [5], 10.1%; in test [6] it was 23.7%; in test [7] it was 31%. The inhibition in test [8] amounted to 36.6%; in [9] it was 44.5%; in test [10], 46.7%.

Regarding `Cc1[nH]nc2c1C(c1ccccc1)c1c(nc3c(c1N)CCCC3)O2` (stereo not given), the IC50 against Acetylcholinesterase is 1230 nM; against Cholinesterase it was 36000 nM. Further, the Ratio IC50 in test [1] stood at 29.3. The inhibition in [4] worked out at 5.38%; in [5], 10.7%; in test [6], 13.6%; in [7] it was 23.9%; in test [8] it was 30.7%; in [9] it was 52.5%. Also, in test [10], the inhibition was found to be 72.9%.

With `COc1ccc2c3c1O[C@H]1C[C@@H](O)C=C[C@@]31CCN(C)C2`, the inhibition in test [4] amounted to 11.1%; in test [5] it was 21%; in test [6], 55.2%; in [7], 63.9%; in test [10] it was 97%.

Turning to `Cc1[nH]nc2c1C(c1ccc(Br)cc1)c1c(nc3c(c1N)CCCC3)O2` (stereo not given), the IC50 on Acetylcholinesterase was determined as 1800 nM; on Cholinesterase, 11600 nM. Further, the Ratio IC50 in [1] was found to be 6.47. In addition, the inhibition in [4] turned out to be 13.1%; in test [5], 17.4%; in test [6] it was 37.9%; in test [7] it was 43.1%; in test [8], 58.5%; in test [9], 60.5%. Further, in [10], the inhibition amounted to 69.9%.

Turning to `Cc1[nH]nc2c1C(c1ccc(Cl)cc1)c1c(nc3c(c1N)CCCC3)O2` (stereo not given), the IC50 at Acetylcholinesterase was 1660 nM; at Cholinesterase it was greater than 68200 nM. The Ratio IC50 in test [1] is greater than 41. The inhibition in test [4] was found to be 20.8%; in test [5] it was 23%; in test [6] it was 23.4%; in [7], 27.9%; in test [8], 31.7%; in [9], 45.8%. This compound had an inhibition in test [10] of 46.9%.
